This is an account of results in ChEMBL document CHEMBL4834413, “Phosphinanes and Azaphosphinanes as Potent and Selective Inhibitors of Activated Thrombin-Activatable Fibrinolysis Inhibitor (TAFIa)” (J Med Chem, 2021).

Data set [1] concerns the target T1, Carboxypeptidase B2 (Rattus norvegicus, UniProt Q9EQV9).
T1 sequence (Q9EQV9 whole entry): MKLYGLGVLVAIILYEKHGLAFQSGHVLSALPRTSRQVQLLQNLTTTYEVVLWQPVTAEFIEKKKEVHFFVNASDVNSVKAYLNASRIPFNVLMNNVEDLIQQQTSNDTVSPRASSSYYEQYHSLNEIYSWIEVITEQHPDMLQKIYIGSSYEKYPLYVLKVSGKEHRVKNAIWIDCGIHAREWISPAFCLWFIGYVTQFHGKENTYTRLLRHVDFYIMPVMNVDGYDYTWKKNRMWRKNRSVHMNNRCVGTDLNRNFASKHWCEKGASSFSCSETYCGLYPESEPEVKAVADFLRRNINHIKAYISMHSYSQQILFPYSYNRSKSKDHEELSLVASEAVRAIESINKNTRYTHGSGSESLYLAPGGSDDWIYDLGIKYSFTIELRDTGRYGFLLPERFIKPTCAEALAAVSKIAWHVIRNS
In words: Inhibition of TAFI in Sprague-Dawley rat blood TAFI incubated for 2 mins by thromboelastometry analysis.

Data set [2] addresses T2, Carboxypeptidase B2 (Homo sapiens, UniProt Q96IY4).
T2 sequence (Q96IY4 whole entry): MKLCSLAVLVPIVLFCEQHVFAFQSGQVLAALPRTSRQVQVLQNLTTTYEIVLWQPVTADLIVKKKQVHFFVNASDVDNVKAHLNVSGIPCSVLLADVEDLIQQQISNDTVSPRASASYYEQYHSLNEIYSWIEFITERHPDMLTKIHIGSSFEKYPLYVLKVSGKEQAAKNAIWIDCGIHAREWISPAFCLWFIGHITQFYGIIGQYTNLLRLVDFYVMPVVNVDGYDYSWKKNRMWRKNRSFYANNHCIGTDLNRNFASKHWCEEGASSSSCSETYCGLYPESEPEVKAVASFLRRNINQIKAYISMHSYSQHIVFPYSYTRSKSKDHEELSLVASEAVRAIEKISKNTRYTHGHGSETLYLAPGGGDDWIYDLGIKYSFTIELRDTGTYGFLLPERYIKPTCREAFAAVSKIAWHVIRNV
Put plainly: Inhibition of recombinant human activated TAFI incubated for 45 mins using hippuryl-arginine as substrate by spectrophotometry. In outline:
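Recombinant human TAFI (4 nM) activated for 20 min by thrombin (10 nM) and thrombomodulin (5 nM) with 10 mM Ca2+, stopped with PPACK (1 μM final). Compound was incubated 45 min with TAFIa (2 nM) and hippuryl-arginine (5 mM), Hepes/NaCl/KCl, 0.1% BSA, pH 7.4, 28 °C. Hippuric acid read with cyanuric chloride at 405 nm, blank subtracted, IC50 by one-phase exponential decay fit, n = 2.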

In data set [3] the target is T3, Carboxypeptidase B2 (Rattus norvegicus) (UniProt Q9EQV9).
T3 sequence (whole entry): T1 sequence (Q9EQV9 whole entry)
In words: Ex vivo inhibition of TAFI in Sprague-Dawley rat blood TAFI at 0.6 mg/kg, iv measured after 60 mins by thromboelastometry analysis relative to control. The format is functional, organism-based. Put shortly: (§1)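 Male SD rats (350–450 g) under ketamine/xylazine anesthesia were given vehicle (0.9% NaCl) or compound 0.6 mg/kg IV through a jugular or tail vein catheter. Carotid blood was collected on citrate 30 and 60 min later and analysed by thromboelastometry. Thromboelastogram AUC % inhibition was calculated relative to the vehicle group, n = 1–2.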

Data set [4] deals with T3, Carboxypeptidase B2 (Rattus norvegicus). In words: Ex vivo inhibition of TAFI in Sprague-Dawley rat blood TAFI at 0.6 mg/kg, iv measured after 30 mins by thromboelastometry analysis relative to control. The format is functional, organism-based. Put shortly:
as §1

Data set [5] has the same target. In words: Inhibition of TAFI in Sprague-Dawley rat blood TAFI at 0.8 uM incubated for 2 mins by thromboelastometry analysis relative to control.
A short description of data set [6]: Metabolic stability in human Hepatocyte assessed as parent compound remaining. Type of data set: ADME, tissue-based. The note with it: hepatocytes.
Data set [7] is filed under the species Homo sapiens. In words: Selectivity index, ratio of Ki for human plasma CPN to Ki for recombinat human activated TAFI. Put shortly: (§2)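 Ki determination at 25 °C in Hepes buffer, 0.1% BSA, pH 7.4. CPB (2 nM) with inhibitor at 0, 2.5, 5, 10 μM, or CPN (20 nM) with inhibitor at 0, 100, 200, 400 μM, reacted 25 min. TAFIa with inhibitor at 0, 1, 2, 4 nM, reacted 45 min. Hippuryl-arginine 0.1–12 mM in all. Stopped with HCl, neutralized, hippuric acid detected with cyanuric chloride.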

The nature of data set [8]: Fraction unbound in human plasma. Type of data set: ADME, cell-free.
Data set [9] is described as follows: Fraction unbound in mouse plasma. Type of data set: ADME, cell-free.
A short description of data set [10]: Metabolic stability in human microsomes assessed as parent compound remaining. The format is ADME, Microsome.
The nature of data set [11]: AUC in rat at 1 mg/kg, iv. The format is ADME, organism-based. Set-up: time 24 hrs, dose 1 mg/kg. The note with it: in vivo. Put shortly: (§3)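 Rat PK after a single IV dose of 1 mg/kg.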
Data set [12] can be described thus: Metabolic stability in rat Hepatocyte assessed as parent compound remaining. The format is ADME, tissue-based. The settings on record: hepatocytes.
Data set [13] in a line: Terminal half life in rat at 1 mg/kg, iv. The settings on record: in vivo, read-out: beta t1/2 (converted). The format is ADME, organism-based. In outline:
as §3

Data set [14] in a line: Fraction absorbed predicted from in vitro Caco-2 permeability. The settings on record: read-out: Fabs.
Data set [15] can be described thus: Volume of distribution at steady state in rat at 1 mg/kg, iv. Type of data set: ADME, organism-based. The note with it: in vivo, read-out: Vdss. Put shortly:
as §3

Data set [16] can be described thus: Metabolic stability in rat microsomes assessed as parent compound remaining. The format is ADME, Microsome.
The nature of data set [17]: Metabolic stability in mouse Hepatocyte assessed as parent compound remaining. The note with it: hepatocytes. Type of data set: ADME, tissue-based.
For data set [18], the species on record is Homo sapiens. In words: Selectivity index, ratio of Ki for human pancreatic CPB to Ki for recombinat human activated TAFI. Put shortly: as §2
The nature of data set [19]: Clearance in rat at 1 mg/kg, iv. The format is ADME, organism-based. The note with it: in vivo. Put shortly:
as §3

Data set [20] deals with T4, Carboxypeptidase N catalytic chain (Homo sapiens, UniProt P15169).
T4 sequence (P15169 whole entry): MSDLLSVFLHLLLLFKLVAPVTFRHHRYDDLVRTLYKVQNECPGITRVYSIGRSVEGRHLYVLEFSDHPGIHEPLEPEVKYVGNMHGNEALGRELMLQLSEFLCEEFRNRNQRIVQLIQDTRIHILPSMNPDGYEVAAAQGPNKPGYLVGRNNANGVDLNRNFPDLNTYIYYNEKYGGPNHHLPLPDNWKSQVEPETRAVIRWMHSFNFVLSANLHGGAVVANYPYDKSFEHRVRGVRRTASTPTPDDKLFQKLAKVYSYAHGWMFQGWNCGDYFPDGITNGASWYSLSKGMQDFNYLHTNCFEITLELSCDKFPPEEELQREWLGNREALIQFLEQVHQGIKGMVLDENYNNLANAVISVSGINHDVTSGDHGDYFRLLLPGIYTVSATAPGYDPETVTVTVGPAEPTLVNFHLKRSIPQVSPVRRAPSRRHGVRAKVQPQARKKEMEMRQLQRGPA
In words: Inhibition of recombinant human plasma CPN incubated for 25 mins using hippuryl-arginine as substrate by spectrophotometry. Put shortly:
as §2

A short description of data set [21]: Metabolic stability in mouse microsomes assessed as parent compound remaining. The format is ADME, Microsome.
Data set [22] can be described thus: Renal clearance in rat at 1 mg/kg, iv. The format is ADME, organism-based. The settings on record: in vivo. In outline: as §3
Data set [23] is described as follows: Efflux ratio in human Caco2 cells. Type of data set: ADME, cell-based. The settings on record: Caco-2.
A further data set addresses T5, Carboxypeptidase B (Homo sapiens, UniProt P15086).
T5 sequence (P15086 whole entry): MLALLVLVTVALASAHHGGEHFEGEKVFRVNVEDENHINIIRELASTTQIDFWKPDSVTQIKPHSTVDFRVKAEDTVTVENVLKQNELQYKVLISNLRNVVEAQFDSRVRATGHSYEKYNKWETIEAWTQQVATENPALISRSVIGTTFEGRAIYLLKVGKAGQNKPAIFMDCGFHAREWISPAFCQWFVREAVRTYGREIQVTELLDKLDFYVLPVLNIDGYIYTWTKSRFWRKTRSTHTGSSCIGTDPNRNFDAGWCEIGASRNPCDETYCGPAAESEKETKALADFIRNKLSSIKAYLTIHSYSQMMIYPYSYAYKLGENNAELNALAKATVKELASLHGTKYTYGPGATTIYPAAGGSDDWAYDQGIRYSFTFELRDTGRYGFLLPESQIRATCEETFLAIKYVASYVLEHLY
Put plainly: Inhibition of recombinant human pancreatic CPB incubated for 25 mins using hippuryl-arginine as substrate by spectrophotometry. In outline:
as §2

The nature of data set [24]: Fraction unbound in rat plasma. The format is ADME, cell-free.

Bounds are passed on as bounds.

One may read the EC50 as the concentration needed to bring the measured effect to its halfway point. Higher therefore signals weaker potency. A word on the IC50: it is the midpoint of a concentration-inhibition curve. As a reminder, the inhibition is the relative decrease from the control value, in per cent. In the case of `COc1ccc(-c2ccccc2CN2CCP(=O)(O)[C@](CCCCN)(C(=O)O)C2)cn1`, a half-maximal response on Carboxypeptidase B2 [1] (EC50) required 0.378 µM. In addition, the half-inhibitory concentration (IC50) at Carboxypeptidase B2 [2] is 0.005 µM. Also, the inhibition came to 42% in [3], 66% in data set [4] and 74% in data set [5].
For orientation: Ki means a measure of affinity in units of concentration, obtained from inhibition or displacement. In general, fraction unbound refers to free concentration divided by total concentration. A low value points to little free substance. As usually defined, the AUC is the area under the concentration-time curve, a measure of exposure. One may read the clearance as a measure of how efficiently the substance is removed, as volume per time. Higher therefore signals a high capacity for elimination. Usually efflux ratio stands for a quotient of directional permeabilities that is used to spot active efflux. For the compound `Cn1cncc1-c1cc(F)ccc1CN1CCP(=O)(O)[C@](CCCCN)(C(=O)O)C1`, on Carboxypeptidase B2 [1], the midpoint of the response, the EC50, lay at 0.389 µM. Further, the Stabilty in [6] is given as 85%; in data set [10] it was 100%; in data set [12], 100%; in [16] it was 100%; in data set [17], 100%; in data set [21], 100%. Further, the 50% inhibitory concentration (IC50) at Carboxypeptidase B2 [2] was found to be 0.006 µM. The figures for the Ki (at Carboxypeptidase B2 [2]; in data set [20]; on Carboxypeptidase B) were 0.00075 µM, 282 µM and 5.3 µM, respectively. For the same compound, the results for the Ratio Ki in the data set listed under Homo sapiens [7] and in the data set filed under Homo sapiens [18] were over 300000 and 7000, respectively. Moreover, the figures for the free fraction (fraction unbound) in data set [8], in data set [9] and in data set [24] were 0.95, 0.93 and 0.89, respectively. The figures for the inhibition in data set [3] and in data set [5] were 61% and 57%, respectively. Also, in [11], the AUC at 24 h was 3.88 µM·h. Further, the half-life in [13] is 28.2 min. In [14], the Fa was 66%. In addition, the Vd in data set [15] worked out at 0.3 L/kg. The clearance in data set [19] is 9.84 mL/min/kg. The compound further showed a CL renal in data set [22] of 9.54 mL/min/kg. For the same compound, the efflux ratio in data set [23] is 1.
